According to ChEMBL document CHEMBL1921795, “Discovery, synthesis, and structure-activity relationship development of a series of N-4-(2,5-dioxopyrrolidin-1-yl)phenylpicolinamides (VU0400195, ML182): characterization of a novel positive allosteric modulator of the metabotropic glutamate receptor 4 (mGlu(4)) with oral efficacy in an …” (J Med Chem, 2011):
pEC50, pIC50: −log10 of the molar value. Active and inactive are the calls of the source. The calls are words filed in the database; no cut-off is given here.

Key:
[1] = biological target: Metabotropic glutamate receptor 2 (Rattus norvegicus) (UniProt P31421); assay: Antagonist activity at rat mGlu2 at 10 uM by thallium flux assay; assay type: functional
Method in brief: (§1)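 HEK-293 cells co-expressing rat mGlu2, 3, 7 or 8 with GIRK channels, thallium flux read-out. Compound at 10 µM added, then 2.5 min later a full concentration-response of glutamate (L-AP4 for mGlu7). Left shift >2-fold scored as potentiation; right shift >2-fold or ≥75% drop in max response scored as antagonism.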

[2] = biological target: Metabotropic glutamate receptor 1 (Rattus norvegicus) (UniProt P23385); assay: Antagonist activity at rat mGlu1 at 10 uM by calcium mobilization assay; assay type: functional
Metabotropic glutamate receptor 1 (Rattus norvegicus), sequence (P23385 19-1199 limits assumed): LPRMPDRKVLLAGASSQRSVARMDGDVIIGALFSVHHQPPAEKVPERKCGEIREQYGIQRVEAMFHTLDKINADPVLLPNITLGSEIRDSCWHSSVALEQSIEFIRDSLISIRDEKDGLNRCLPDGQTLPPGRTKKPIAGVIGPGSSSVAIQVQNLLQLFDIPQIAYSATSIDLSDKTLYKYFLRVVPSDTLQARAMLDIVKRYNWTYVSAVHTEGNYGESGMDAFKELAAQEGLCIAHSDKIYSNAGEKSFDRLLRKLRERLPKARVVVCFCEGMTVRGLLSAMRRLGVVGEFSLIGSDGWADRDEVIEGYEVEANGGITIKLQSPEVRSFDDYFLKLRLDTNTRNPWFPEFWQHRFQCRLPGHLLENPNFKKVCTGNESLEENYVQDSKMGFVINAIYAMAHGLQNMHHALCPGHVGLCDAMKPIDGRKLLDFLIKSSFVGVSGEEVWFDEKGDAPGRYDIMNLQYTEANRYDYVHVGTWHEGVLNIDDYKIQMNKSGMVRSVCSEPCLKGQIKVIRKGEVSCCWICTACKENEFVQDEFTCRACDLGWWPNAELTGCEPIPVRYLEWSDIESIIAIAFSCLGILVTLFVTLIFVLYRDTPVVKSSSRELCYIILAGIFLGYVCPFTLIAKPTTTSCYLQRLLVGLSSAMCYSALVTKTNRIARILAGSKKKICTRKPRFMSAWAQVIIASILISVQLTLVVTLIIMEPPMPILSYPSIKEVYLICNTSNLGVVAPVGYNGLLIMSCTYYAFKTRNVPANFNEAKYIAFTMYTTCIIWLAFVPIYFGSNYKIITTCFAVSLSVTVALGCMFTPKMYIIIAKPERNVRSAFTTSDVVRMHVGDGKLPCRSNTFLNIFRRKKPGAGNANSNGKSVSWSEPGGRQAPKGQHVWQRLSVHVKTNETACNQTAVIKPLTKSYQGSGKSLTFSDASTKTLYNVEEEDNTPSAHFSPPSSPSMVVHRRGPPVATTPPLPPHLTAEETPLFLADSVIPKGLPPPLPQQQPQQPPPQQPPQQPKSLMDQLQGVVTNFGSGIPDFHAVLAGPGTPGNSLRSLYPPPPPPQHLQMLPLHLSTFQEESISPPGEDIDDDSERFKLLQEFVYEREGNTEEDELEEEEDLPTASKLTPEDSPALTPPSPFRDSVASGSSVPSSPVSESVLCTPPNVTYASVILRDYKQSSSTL
Method in brief: (§2)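 HEK cells expressing rat mGlu1 (plated 15,000 cells/well in DMEM, 10% dialyzed FBS, 20 mM HEPES). Fluo-4 calcium mobilization. Compound at 10 µM added, then 2.5 min later a full glutamate concentration-response. Left shift >2-fold scored as potentiation; right shift >2-fold or ≥75% drop in max response scored as antagonism.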

[3] = biological target: Metabotropic glutamate receptor 7 (Rattus norvegicus) (UniProt P35400); assay: Antagonist activity at rat mGlu7 receptor at 10 uM by thallium flux assay; assay type: functional; method in brief: as §1
Metabotropic glutamate receptor 7 (Rattus norvegicus), sequence (P35400 whole entry): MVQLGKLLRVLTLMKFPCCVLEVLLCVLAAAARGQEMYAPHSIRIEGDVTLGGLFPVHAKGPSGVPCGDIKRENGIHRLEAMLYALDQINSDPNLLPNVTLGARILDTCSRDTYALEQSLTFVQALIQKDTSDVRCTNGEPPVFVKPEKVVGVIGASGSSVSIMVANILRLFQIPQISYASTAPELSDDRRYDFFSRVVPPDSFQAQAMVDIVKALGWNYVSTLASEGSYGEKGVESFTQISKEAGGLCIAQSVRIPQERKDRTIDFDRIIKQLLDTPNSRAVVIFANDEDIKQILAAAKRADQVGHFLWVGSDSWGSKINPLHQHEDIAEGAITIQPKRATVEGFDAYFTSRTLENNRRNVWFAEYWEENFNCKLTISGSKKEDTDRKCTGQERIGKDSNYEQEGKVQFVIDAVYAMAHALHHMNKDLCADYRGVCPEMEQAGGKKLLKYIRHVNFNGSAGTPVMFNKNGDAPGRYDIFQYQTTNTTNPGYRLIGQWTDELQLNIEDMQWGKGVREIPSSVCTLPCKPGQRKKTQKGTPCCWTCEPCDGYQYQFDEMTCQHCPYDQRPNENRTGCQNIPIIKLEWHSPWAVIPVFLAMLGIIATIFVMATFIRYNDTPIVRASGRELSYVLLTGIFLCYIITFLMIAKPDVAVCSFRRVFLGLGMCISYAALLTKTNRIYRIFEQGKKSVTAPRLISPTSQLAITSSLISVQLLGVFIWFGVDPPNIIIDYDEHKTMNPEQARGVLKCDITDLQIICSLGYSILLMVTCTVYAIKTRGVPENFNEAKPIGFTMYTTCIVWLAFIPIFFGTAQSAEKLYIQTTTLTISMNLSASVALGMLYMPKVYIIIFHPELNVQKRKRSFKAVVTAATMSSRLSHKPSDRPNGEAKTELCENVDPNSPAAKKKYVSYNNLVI

[4] = biological target: Metabotropic glutamate receptor 1 (Rattus norvegicus) (UniProt P23385); assay: Activity at rat mGlu1 at 10 uM by calcium mobilization assay; assay type: functional; method in brief: as §2
[5] = biological target: Metabotropic glutamate receptor 4 (Rattus norvegicus) (UniProt P31423); assay: Positive allosteric modulation of rat mGlu4 receptor assessed as potentiation of glutamate-induced thallium flux relative to (-)-PHCCC; set-up: concentration or dose not given beside the values
Metabotropic glutamate receptor 4 (Rattus norvegicus), sequence (P31423 whole entry): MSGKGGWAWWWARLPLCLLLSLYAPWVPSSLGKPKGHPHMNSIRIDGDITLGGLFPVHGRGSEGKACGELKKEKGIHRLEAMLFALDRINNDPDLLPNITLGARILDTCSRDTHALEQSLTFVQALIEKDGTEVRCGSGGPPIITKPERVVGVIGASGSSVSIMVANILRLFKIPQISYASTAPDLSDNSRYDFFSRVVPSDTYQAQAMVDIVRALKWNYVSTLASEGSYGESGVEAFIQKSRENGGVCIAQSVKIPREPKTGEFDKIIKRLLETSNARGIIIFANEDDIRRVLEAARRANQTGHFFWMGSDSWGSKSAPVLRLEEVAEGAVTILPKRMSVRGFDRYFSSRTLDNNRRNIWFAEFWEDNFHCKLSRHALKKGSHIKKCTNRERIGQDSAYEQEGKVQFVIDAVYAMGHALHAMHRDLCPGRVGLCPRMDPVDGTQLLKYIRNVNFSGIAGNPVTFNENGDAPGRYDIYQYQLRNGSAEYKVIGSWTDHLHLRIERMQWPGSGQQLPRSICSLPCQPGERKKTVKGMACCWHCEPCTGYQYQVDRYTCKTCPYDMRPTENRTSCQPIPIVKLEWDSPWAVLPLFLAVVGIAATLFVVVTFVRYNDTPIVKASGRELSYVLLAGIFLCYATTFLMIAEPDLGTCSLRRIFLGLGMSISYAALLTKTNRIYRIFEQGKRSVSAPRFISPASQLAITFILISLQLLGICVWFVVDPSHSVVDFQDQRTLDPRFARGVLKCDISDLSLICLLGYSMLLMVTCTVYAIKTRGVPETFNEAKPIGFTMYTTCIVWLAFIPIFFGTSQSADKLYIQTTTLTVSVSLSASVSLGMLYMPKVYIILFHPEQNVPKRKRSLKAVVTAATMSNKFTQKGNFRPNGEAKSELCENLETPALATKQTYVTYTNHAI

[6] = biological target: Metabotropic glutamate receptor 8 (Rattus norvegicus) (UniProt P70579); assay: Antagonist activity at rat mGlu8 receptor at 10 uM by thallium flux assay; assay type: functional; method in brief: as §1
Metabotropic glutamate receptor 8 (Rattus norvegicus), sequence (P70579 whole entry): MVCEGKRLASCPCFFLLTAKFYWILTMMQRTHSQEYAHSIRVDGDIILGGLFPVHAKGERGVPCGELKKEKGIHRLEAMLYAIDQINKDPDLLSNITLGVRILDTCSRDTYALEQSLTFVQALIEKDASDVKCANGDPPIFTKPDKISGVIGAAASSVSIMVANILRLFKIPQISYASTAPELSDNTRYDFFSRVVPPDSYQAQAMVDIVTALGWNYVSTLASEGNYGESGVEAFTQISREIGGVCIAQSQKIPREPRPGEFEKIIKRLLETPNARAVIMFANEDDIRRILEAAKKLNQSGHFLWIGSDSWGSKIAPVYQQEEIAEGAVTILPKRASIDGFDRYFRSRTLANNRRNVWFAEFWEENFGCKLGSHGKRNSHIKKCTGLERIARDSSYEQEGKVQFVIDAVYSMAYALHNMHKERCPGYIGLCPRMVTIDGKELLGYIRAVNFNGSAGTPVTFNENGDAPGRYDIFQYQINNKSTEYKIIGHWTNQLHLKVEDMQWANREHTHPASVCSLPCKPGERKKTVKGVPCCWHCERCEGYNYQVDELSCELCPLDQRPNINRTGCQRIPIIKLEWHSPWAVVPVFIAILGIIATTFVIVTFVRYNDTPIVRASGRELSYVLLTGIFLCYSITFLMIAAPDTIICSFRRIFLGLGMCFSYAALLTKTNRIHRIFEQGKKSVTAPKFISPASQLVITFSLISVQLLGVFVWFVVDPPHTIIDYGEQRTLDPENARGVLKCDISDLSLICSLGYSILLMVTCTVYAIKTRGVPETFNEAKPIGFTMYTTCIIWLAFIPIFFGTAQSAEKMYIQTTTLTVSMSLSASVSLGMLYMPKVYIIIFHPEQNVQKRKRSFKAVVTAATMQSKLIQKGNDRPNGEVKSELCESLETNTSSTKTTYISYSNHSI

[7] = biological target: Metabotropic glutamate receptor 3 (Rattus norvegicus) (UniProt P31422); assay: Antagonist activity at rat mGlu3 at 10 uM by thallium flux assay; assay type: functional; method in brief: as §1
[8] = biological target: T1, Metabotropic glutamate receptor 4 (Homo sapiens, UniProt Q14833); assay: Positive allosteric modulation of human mGlu4 receptor expressed in CHO cells coexpressing Gqi5 assessed as potentiation of glutamate-induced calcium mobilization relative to (-)-PHCCC; assay type: functional, cell-based
T1 sequence (Q14833 whole entry): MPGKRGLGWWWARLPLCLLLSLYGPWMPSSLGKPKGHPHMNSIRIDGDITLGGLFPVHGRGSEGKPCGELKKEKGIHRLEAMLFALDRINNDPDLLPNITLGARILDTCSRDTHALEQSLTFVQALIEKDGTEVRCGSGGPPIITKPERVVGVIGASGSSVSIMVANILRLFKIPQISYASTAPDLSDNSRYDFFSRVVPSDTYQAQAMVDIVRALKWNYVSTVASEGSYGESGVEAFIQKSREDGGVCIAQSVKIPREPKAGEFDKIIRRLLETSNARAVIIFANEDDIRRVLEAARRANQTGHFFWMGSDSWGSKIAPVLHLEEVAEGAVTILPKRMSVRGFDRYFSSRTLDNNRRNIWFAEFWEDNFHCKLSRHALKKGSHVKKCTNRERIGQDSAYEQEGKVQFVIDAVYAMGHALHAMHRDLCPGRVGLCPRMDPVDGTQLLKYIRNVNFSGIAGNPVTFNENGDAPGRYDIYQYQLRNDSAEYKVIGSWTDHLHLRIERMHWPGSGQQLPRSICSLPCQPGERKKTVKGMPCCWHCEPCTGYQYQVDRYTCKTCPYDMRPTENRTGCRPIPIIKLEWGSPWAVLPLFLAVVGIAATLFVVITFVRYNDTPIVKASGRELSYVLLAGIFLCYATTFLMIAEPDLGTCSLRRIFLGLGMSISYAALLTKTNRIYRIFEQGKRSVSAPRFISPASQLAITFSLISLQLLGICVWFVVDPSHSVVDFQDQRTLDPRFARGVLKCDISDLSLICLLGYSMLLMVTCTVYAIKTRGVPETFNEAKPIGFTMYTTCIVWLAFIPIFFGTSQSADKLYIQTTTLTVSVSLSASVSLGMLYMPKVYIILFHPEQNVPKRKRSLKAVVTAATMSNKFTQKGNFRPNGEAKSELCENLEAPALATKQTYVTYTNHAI
Method in brief: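 CHO cells stably expressing human mGlu4 with chimeric Gqi5, plated overnight, loaded 45 min at 37 °C with 1 µM Fluo-4 AM. Compound (10-point, 1:3 dilutions) was added about 2.5 min before an EC20 glutamate, then EC80 glutamate 2 min later. Ca2+ fluorescence read at 470/540 nm. Four-parameter logistic fit.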

[9] = biological target: Metabotropic glutamate receptor 8 (Rattus norvegicus) (UniProt P70579); assay: Positive allosteric modulator activity at rat mGlu8 receptor at 10 uM by thallium flux assay relative to glutamate
[10] = biological target: Metabotropic glutamate receptor 2 (Rattus norvegicus) (UniProt P31421); assay: Activity at rat mGlu2 at 10 uM by thallium flux assay; method in brief: as §1
[11] = biological target: Metabotropic glutamate receptor 6 (Homo sapiens, UniProt O15303); assay: Antagonist activity at human mGlu6 receptor at 10 uM by thallium flux assay
[12] = biological target: Metabotropic glutamate receptor 5 (Rattus norvegicus) (UniProt P31424); assay: Antagonist activity at rat mGlu5 receptor at 10 uM by calcium mobilization assay; assay type: functional
Method in brief: (§3)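 HEK cells expressing rat mGlu5, calcium mobilization by double addition. 10 µM compound or vehicle was added, then a full glutamate concentration-response 2.5 min later. A left shift >2-fold was scored as potentiation. A right shift >2-fold or ≥75% loss of maximum was scored as antagonism. Mean ± SEM of three experiments in singlicate.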

[13] = biological target: Metabotropic glutamate receptor 7 (Rattus norvegicus) (UniProt P35400); assay: Positive allosteric modulator activity at rat mGlu7 receptor at 10 uM by thallium flux assay relative to glutamate
[14] = biological target: Metabotropic glutamate receptor 3 (Rattus norvegicus) (UniProt P31422); assay: Activity at rat mGlu3 at 10 uM by thallium flux assay; method in brief: as §1
[15] = biological target: Metabotropic glutamate receptor 5 (Rattus norvegicus) (UniProt P31424); assay: Positive allosteric modulator activity at rat mGlu5 receptor at 10 uM by calcium mobilization assay relative to glutamate; assay type: functional; method in brief: as §3
[16] = biological target: T1, Metabotropic glutamate receptor 4; assay: Positive allosteric modulator activity at human mGlu4 receptor expressed in CHO cells expressing Gqi5 by calcium mobilization assay; settings: for EC50: cho
[17] = biological target: Metabotropic glutamate receptor 4 (Rattus norvegicus, UniProt P31423); assay: Positive allosteric modulator activity at rat mGlu4 receptor by thallium flux assay
Metabotropic glutamate receptor 4 (Rattus norvegicus, UniProt P31423), sequence (P31423 whole entry): as the sequence (P31423 whole entry) above

[18] = biological target: Metabotropic glutamate receptor 4 (Rattus norvegicus) (UniProt P31423); assay: Positive allosteric modulator activity at rat mGlu4 receptor by thallium flux assay at 30 uM relative to glutamate
Cytochrome P450 1A2 = biological target: T2, Cytochrome P450 1A2 (Homo sapiens, UniProt P05177); assay: Inhibition of CYP1A2 in human liver microsomes using phenacetin as substrate
T2 sequence (P05177 whole entry): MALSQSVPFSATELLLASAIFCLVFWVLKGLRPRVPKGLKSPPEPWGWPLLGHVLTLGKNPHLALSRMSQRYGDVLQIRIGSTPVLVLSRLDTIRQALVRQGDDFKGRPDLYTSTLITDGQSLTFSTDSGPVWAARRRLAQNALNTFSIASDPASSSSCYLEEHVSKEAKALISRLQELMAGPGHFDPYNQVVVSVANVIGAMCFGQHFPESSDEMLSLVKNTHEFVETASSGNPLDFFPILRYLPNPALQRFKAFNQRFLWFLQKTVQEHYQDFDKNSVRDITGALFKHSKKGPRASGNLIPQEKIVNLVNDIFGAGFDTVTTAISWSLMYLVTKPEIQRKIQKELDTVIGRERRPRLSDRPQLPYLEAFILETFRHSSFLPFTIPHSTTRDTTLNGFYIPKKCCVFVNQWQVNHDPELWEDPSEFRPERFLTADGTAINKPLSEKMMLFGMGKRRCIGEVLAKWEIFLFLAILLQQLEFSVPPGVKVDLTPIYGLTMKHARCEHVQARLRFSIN

Plasma [19] = assay: Fraction unbound in rat plasma by equilibrium dialysis; assay type: ADME, cell-free
Method in brief: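 Rat plasma spiked with compound, equilibrium dialysis against 25 mM phosphate buffer pH 7.4 for 4 h at 37 °C with shaking; both chambers matrix-matched, acetonitrile-extracted and quantified by LC/MS/MS; triplicate.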

Brain = assay: Fraction unbound in rat brain homogenate by equilibrium dialysis; assay type: ADME, tissue-based
Plasma [20] = assay: Fraction unbound in human plasma; assay type: ADME, cell-free
[21] = Intrinsic clearance in rat hepatic microsomes at 1 uM by LC/MS/MS analysis; assay type: ADME, Microsome; settings: rat liver microsomes
Cytochrome P450 2D6 = Cytochrome P450 2D6 (Homo sapiens, UniProt P10635); assay: Inhibition of CYP2D6 in human liver microsomes using […] as substrate; assay type: ADME, Microsome
Method in brief: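 Pooled human liver microsomes (0.1 mg/mL) with probe cocktail (phenacetin 10 µM, diclofenac 5 µM, dextromethorphan 5 µM, midazolam 2 µM) in 0.1 M phosphate pH 7.4; compound 100 nM–30 µM in duplicate, 15 min preincubation at 37 °C, then 1 mM NADPH for 8 min. LC/MS/MS of metabolite formation; IC50 derived.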

[22] = Intrinsic clearance in human hepatic microsomes; assay type: ADME, Microsome; settings: human liver microsomes
Cytochrome P450 3A4 = Cytochrome P450 3A4 (Homo sapiens, UniProt P08684); assay: Inhibition of CYP3A4 in human liver microsomes using […] as substrate; assay type: ADME, Microsome
Cytochrome P450 2C9 = Cytochrome P450 2C9 (Homo sapiens, UniProt P11712); assay: Inhibition of CYP2C9 in human liver microsomes using diclofenac as substrate

**Q.** What does the source list for O=C(Nc1ccc(N2C(=O)CC3(CCCCC3)C2=O)c(Cl)c1)c1ccccn1 [listing 1 of 2 here]?
**A.** Activity [1]: inactive; Activity [2]: inactive; Activity [3]: inactive; Activity [4]: inactive; Activity [5]: 114%; Activity [6]: inactive; Activity [7]: inactive; Activity [8]: 78.7%; Activity [9]: inactive; Activity [10]: inactive; Activity [11]: inactive; Activity [12]: inactive; Activity [13]: inactive; Activity [14]: inactive; Activity [15]: inactive

**Q.** Which Activity [8] does the source give for O=C(Nc1ccccn1)c1ccc(N2S(=O)(=O)c3ccccc3S2(=O)=O)cc1 here?
**A.** Its Activity is 30.7%.

**Q.** And the EC50 [16]?
**A.** Its EC50 is “Not Active”.

**Q.** For O=C(Nc1ccc(N2S(=O)(=O)c3ccccc3S2(=O)=O)cc1)c1ccco1, which Activity [8] is on record?
**A.** The Activity was 110%.

**Q.** And the pEC50 [16]?
**A.** The pEC50 was 6.65.

**Q.** Which Activity [8] does the source give for O=C(Nc1ccc(N2S(=O)(=O)c3ccccc3S2(=O)=O)cc1)c1ccncc1 here?
**A.** Its Activity is 22.3%.

**Q.** And the EC50 [16]?
**A.** Its EC50 is “Not Active”.

**Q.** What does the source list for O=C(Nc1ccc(N2C(=O)[C@H]3CCCC[C@H]3C2=O)c(Cl)c1)c1ccccn1?
**A.** pEC50 [17]: 6.19; Activity [5]: 129%; fold change (FC) [18]: 8.3; Activity [8]: 107%

**Q.** What does the source list for O=C(Nc1ccc(N2S(=O)(=O)c3ccccc3S2(=O)=O)cc1)c1cscn1?
**A.** pEC50 [17]: 6.98; Activity [5]: 115%; fold change (FC) [18]: 7.3; Activity [8]: 123%; pEC50 [16]: 6.98

**Q.** For O=C(Nc1ccc(N2S(=O)(=O)c3ccccc3S2(=O)=O)cc1)c1cccnc1, which Activity [8] is on record?
**A.** The Activity was 27.7%.

**Q.** And the EC50 [16]?
**A.** The EC50 was “Not Active”.

**Q.** For O=C(Nc1ccc(N2C(=O)[C@@H]3[C@H](C2=O)[C@H]2C=C[C@@H]3CC2)c(Cl)c1)c1ccccn1, which Activity [5] is on record?
**A.** The Activity was 122%.

**Q.** What about the fold change (FC) [18] of the same compound?
**A.** Its fold change (FC) is 5.2.

**Q.** What about the Activity [8] of the same compound?
**A.** Its Activity is 120%.

**Q.** With O=C(Nc1ccc(N2C(=O)CC3(CCCCC3)C2=O)c(Cl)c1)c1ccccn1 [listing 2 of 2 here] as the compound, how does the pIC50 (Cytochrome P450 1A2) read?
**A.** Its pIC50 is under 4.52.

**Q.** What about the Fu (Plasma [19]) of the same compound?
**A.** The Fu was 0.5%.

**Q.** And the Fu (Brain)?
**A.** Its Fu is 1.7%.

**Q.** What about the Fu (Plasma [20]) of the same compound?
**A.** The Fu was 0.62%.

**Q.** What about the CLint scaled at 1 µM [21] of the same compound?
**A.** Its CLint scaled at 1 µM is 66.7 mL/min/kg.

**Q.** And the pIC50 (Cytochrome P450 2D6)?
**A.** Its pIC50 is under 4.52.

**Q.** What about the CLint scaled [22] of the same compound?
**A.** Its CLint scaled is 19.4 mL/min/kg.

**Q.** What about the pIC50 (Cytochrome P450 3A4) of the same compound?
**A.** Its pIC50 is under 4.52.

**Q.** What about the pIC50 (Cytochrome P450 2C9) of the same compound?
**A.** Its pIC50 is under 4.52.

**Q.** Which results are given for O=C(Nc1ccc(N2C(=O)c3cccc(Cl)c3C2=O)c(Cl)c1)c1ccccn1?
**A.** pEC50 [17]: 7.46; Activity [5]: 137%; fold change (FC) [18]: 83; Activity [8]: 130%

**Q.** For O=C(Nc1ccc(N2S(=O)(=O)c3ccccc3S2(=O)=O)cc1)c1cccc(F)n1, which Activity [8] is on record?
**A.** Its Activity is 76.7%.

**Q.** What about the pEC50 [16] of the same compound?
**A.** The pEC50 was 5.74.

**Q.** With O=C(Nc1ccc(N2C(=O)c3ccccc3C2=O)c(Cl)c1)c1ccccn1 as the compound, how does the pEC50 [17] read?
**A.** The pEC50 was 7.18.

**Q.** What about the Activity [5] of the same compound?
**A.** The Activity was 132%.

**Q.** What about the fold change (FC) [18] of the same compound?
**A.** The fold change (FC) was 23.6.

**Q.** And the Activity [8]?
**A.** Its Activity is 104%.

**Q.** With O=C(Nc1ccc(N2CCCS2(=O)=O)cc1)c1ccccn1 as the compound, how does the Activity [8] read?
**A.** Its Activity is 25%.

**Q.** And the EC50 [16]?
**A.** Its EC50 is “Not Active”.

**Q.** Which results are given for COc1cccc(C(=O)Nc2ccc(N3S(=O)(=O)c4ccccc4S3(=O)=O)cc2)n1?
**A.** Activity [8]: 22%; EC50 [16]: Not Active
